# Measured values: ChEMBL document CHEMBL5712901, “DOT1L inhibition blocks multiple myeloma cell proliferation by suppressing IRF4-MYC signaling” (2019)
# Activity calls are given as the source filed them. The rule behind the calls is not given here.
# Legend:
# RPMI-8226 [1] = assay: Induction of apoptosis in human RPMI-8226 cells assessed as viable cells at 1 uM for 6 days by annexin-V based propidium iodide staining based flow cytometric analysis (reference value: 79.67%); format: functional; details: RPMI-8226, 144 h, time 6 day, read-out: Activity
# KMS-12-PE [2] = assay: Antiproliferative activity against human KMS-12-PE cells assessed as reduction in cell viability measured at 1 uM for 18 days; format: functional, cell-based; details: time 18.0 day
# MM1.S [3] = assay: Induction of cell cycle arrest in human MM1.S cells assessed as increase in accumulation of cells at G1 phase at 1 uM for 6 days; format: functional, cell-based; details: time 6.0 day
# Method in brief: (§1)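 Flow cytometric cell cycle analysis of RPMI-8226 and MM.1S cells treated with 1 μM DOT1L inhibitor or DMSO for 6 days. Sub-G1, G0-G1 and S phase populations scored. Summary is from 3 replications, mean ± SEM.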
# RPMI-8226 [4] = assay: Induction of apoptosis in human RPMI-8226 cells assessed as late apoptotic cells at 1 uM for 6 days by annexin-V based propidium iodide staining based flow cytometric analysis (reference value: 8.89%); format: functional; details: time 6 day
# MM1.S [5] = assay: Upregulation of IFN in human MM1.S cells assessed as increase in IFITM1 gene at 1 uM for 6 days by qRT-PCR analysis; format: functional, cell-based; details: time 6.0 day
# KMS-12-PE [6] = assay: Effect on human KMS-12-PE cells assessed as decrease in IRF4 mRNA level at 1 uM for 6 days by qRT-PCR analysis; format: functional, cell-based; details: time 6.0 day
# Method in brief: (§2)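 qRT-PCR of MYC and IRF4 after 1 μM DOT1L inhibitor for 6 days. Normalized to ACTB; mean of 3 replications ± SEM.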
# MM1.S [7] = assay: Effect on human MM1.S cells assessed as change in IRF4 mRNA level at 1 uM for 3 days by ChIP-qPCR analysis; format: functional, cell-based; details: time 3.0 day
# Method in brief: (§3)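 ChIP-qPCR for H3K79me2 at IRF4-MYC signaling genes after 1 μM inhibitor or DMSO for 3 days. Signal normalized to input DNA. An intergenic region 28 kb upstream of KLF2 served as negative control. Mean of 3 replications ± SEM.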
# KMS-12-PE [8] = assay: Antiproliferative activity against human KMS-12-PE cells treated 3 days at 1 uM; format: functional, cell-based; details: time 3.0 day
# Method in brief: (§4)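 Cell lines in 6-well plates, 2 × 10^4 to 8 × 10^5 cells/well, exposed to DOT1L inhibitor at 0.25-1 μM or DMSO, with medium and drug refreshed every 3 days. Viability read with Cell Counting Kit-8 on a microplate reader. Values normalized to untreated cells; mean of 3 replications ± SEM.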
# KMS-11 = assay: Antiproliferative activity against human KMS-11 cells treated 3 days at 1 uM; format: functional, cell-based; details: time 3.0 day; method in brief: as §4
# MM1.S [9] = assay: Induction of apoptosis in human MM1.S cells assessed as viable cells at 1 uM for 6 days by annexin-V based propidium iodide staining based flow cytometric analysis (reference value: 77.4%); format: functional; details: 144 h, time 6 day, read-out: Activity
# MM1.S [10] = assay: Induction of apoptosis in human MM1.S cells assessed as viable cells at 1 uM for 6 days by annexin-V based propidium iodide staining based flow cytometric analysis (reference value: 80.4%); format: functional; details: 144 h, time 6 day, read-out: Activity
# KMS-12-BM [11] = assay: Effect on human KMS-12-BM cells assessed as decrease in IRF4 mRNA level at 1 uM for 6 days by qRT-PCR analysis; format: functional, cell-based; details: time 6.0 day; method in brief: as §2
# RPMI-8226 [12] = assay: Induction of apoptosis in human RPMI-8226 cells assessed as necrotic cells at 1 uM for 6 days by annexin-V based propidium iodide staining based flow cytometric analysis (reference value: 3.61%); format: functional; details: time 6 day
# RPMI-8226 [13] = assay: Induction of apoptosis in human RPMI-8226 cells assessed as viable cells at 1 uM for 6 days by annexin-V based propidium iodide staining based flow cytometric analysis (reference value: 79.0%); format: functional; details: RPMI-8226, 144 h, time 6 day, read-out: Activity
# RPMI-8226 [14] = assay: Induction of apoptosis in human RPMI-8226 cells assessed as late apoptotic cells at 1 uM for 6 days by annexin-V based propidium iodide staining based flow cytometric analysis (reference value: 10.5%); format: functional; details: time 6 day
# KMS-12-PE [15] = assay: Effect on human KMS-12-PE cells assessed as change in IRF4 mRNA level by qRT-PCR analysis; format: functional, cell-based
# Method in brief: (§5)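 Basal MYC and IRF4 mRNA in untreated cells measured by qRT-PCR. Normalized to ACTB; mean of 3 replications ± SEM.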
# MM1.S [16] = assay: Upregulation of IFN in human MM1.S cells assessed as increase in ISG15 gene at 1 uM for 6 days by qRT-PCR analysis; details: time 6.0 day
# KMS-12-BM [17] = assay: Antiproliferative activity against human KMS-12-BM cells treated 3 days at 1 uM; format: functional, cell-based; details: time 3.0 day; method in brief: as §4
# RPMI-8226 [18] = assay: Induction of apoptosis in human RPMI-8226 cells assessed as viable cells at 1 uM for 3 days by annexin-V based propidium iodide staining based flow cytometric analysis (reference value: 91.2%); format: functional; details: RPMI-8226, 72 h, time 3 day, read-out: Activity
# RPMI-8226 [19] = assay: Induction of apoptosis in human RPMI-8226 cells assessed as necrotic cells at 1 uM for 3 days by annexin-V based propidium iodide staining based flow cytometric analysis (reference value: 3.40%); format: functional; details: time 3 day
# U-266 = assay: Antiproliferative activity against human U-266 cells treated 3 days at 1 uM; format: functional, cell-based; details: time 3.0 day; method in brief: as §4
# MM1.S [20] = assay: Induction of cell cycle arrest in human MM1.S cells assessed as increase in accumulation of cells at G0 phase at 1 uM for 6 days; format: functional, cell-based; details: time 6.0 day; method in brief: as §1
# MM1.S [21] = assay: Upregulation of IFN in human MM1.S cells assessed as increase in IFITM1 gene at 1 uM for 6 days by qRT-PCR analysis; details: time 6.0 day
# RPMI-8226 [22] = assay: Induction of cell cycle arrest in human RPMI-8226 cells assessed as increase in accumulation of cells at G1 phase at 1 uM for 6 days; format: functional, cell-based; details: time 6.0 day; method in brief: as §1
# MM1.S [23] = assay: Effect on human MM1.S cells assessed as change in Myc mRNA level at 1 uM for 3 days by ChIP-qPCR analysis; format: functional, cell-based; details: time 3.0 day; method in brief: as §3
# KMS-12-BM [24] = assay: Effect on human KMS-12-BM cells assessed as change in MYC mRNA level by qRT-PCR analysis; format: functional, cell-based; method in brief: as §5
# KMS-12-PE [25] = assay: Effect on human KMS-12-PE cells assessed as decrease in MYC mRNA level at 1 uM for 6 days by qRT-PCR analysis; format: functional, cell-based; details: time 6.0 day; method in brief: as §2
# RPMI-8226 [26] = assay: Effect on human RPMI-8226 cells assessed as change in PRDM1 mRNA level at 1 uM for 3 days by ChIP-qPCR analysis; format: functional, cell-based; details: time 3.0 day; method in brief: as §3
# RPMI-8226 [27] = assay: Upregulation of IFN in human RPMI-8226 cells assessed as increase in IFIT1 gene at 1 uM for 6 days by qRT-PCR analysis; details: time 6.0 day
# MM1.S [28] = assay: Upregulation of IFN in human MM1.S cells assessed as increase in IFIT1 gene at 1 uM for 6 days by qRT-PCR analysis; details: time 6.0 day
# MM1.S [29] = assay: Induction of apoptosis in human MM1.S cells assessed as early apoptotic cells at 1 uM for 6 days by annexin-V based propidium iodide staining based flow cytometric analysis (reference value: 14.6%); format: functional; details: time 6 day
# KMS-12-PE [30] = assay: Effect on human KMS-12-PE cells assessed as change in MYC mRNA level by qRT-PCR analysis; format: functional, cell-based; method in brief: as §5
Structure (SMILES),viability at 1 µM (RPMI-8226 [1]) [%],Activity (KMS-12-PE [2]),Activity (MM1.S [3]),Activity (RPMI-8226 [4]) [%],Activity (MM1.S [5]),Activity (KMS-12-PE [6]),Activity (MM1.S [7]),Activity (KMS-12-PE [8]),Activity (KMS-11),viability at 1 µM (MM1.S [9]) [%],viability at 1 µM (MM1.S [10]) [%],Activity (KMS-12-BM [11]),Activity (RPMI-8226 [12]) [%],viability at 1 µM (RPMI-8226 [13]) [%],Activity (RPMI-8226 [14]) [%],Activity (KMS-12-PE [15]),Activity (MM1.S [16]),Activity (KMS-12-BM [17]),viability at 1 µM (RPMI-8226 [18]) [%],Activity (RPMI-8226 [19]) [%],also measured
CC(C)N(CCCNC(=O)Nc1ccc(C(C)(C)C)cc1)C[C@H]1O[C@@H](n2cc(Br)c3c(N)ncnc32)[C@H](O)[C@@H]1O,66.9,Active,Active,20.2,Active,Active,Active,inactive,Active,42.4,67.9,Active,8.1,60.9,12.9,Active,Active,Active,77.8,6.32,Activity (U-266): inactive; Activity (MM1.S [20]): Active; Activity (MM1.S [21]): Active; Activity (RPMI-8226 [22]): Active; Activity (MM1.S [23]): Active; Activity (KMS-12-BM [24]): Active; Activity (KMS-12-PE [25]): Active; Activity (RPMI-8226 [26]): Active; Activity (RPMI-8226 [27]): Active; Activity (MM1.S [28]): Active; Activity (MM1.S [29]): 20.2%; Activity (KMS-12-PE [30]): Active
CC(C)N(C[C@H]1O[C@@H](n2cnc3c(N)ncnc32)[C@H](O)[C@@H]1O)[C@H]1C[C@@H](CCc2nc3cc(C(C)(C)C)ccc3[nH]2)C1 [PINOMETOSTAT],50.2,Active,Active,17.5,Active,Active,Active,inactive,Active,52.8,67.5,Active,9.09,63.5,18.3,Active,Active,Active,76.6,6.18,Activity (U-266): inactive; Activity (MM1.S [20]): Active; Activity (MM1.S [21]): Active; Activity (RPMI-8226 [22]): Active; Activity (MM1.S [23]): Active; Activity (KMS-12-BM [24]): Active; Activity (KMS-12-PE [25]): Active; Activity (RPMI-8226 [26]): Active; Activity (RPMI-8226 [27]): Active; Activity (MM1.S [28]): Active; Activity (MM1.S [29]): 21.1%; Activity (KMS-12-PE [30]): Active
